From ChEMBL document CHEMBL5154683, “A 5-FU Precursor Designed to Evade Anabolic and Catabolic Drug Pathways and Activated by Pd Chemistry In Vitro and In Vivo” (J Med Chem, 2022)

Tests used:
[1] = tested on: HCT-116; test: Antiproliferative activity against human HCT-116 cells assessed as reduction in cell viability at 100 uM incubated for 5 days in presence of Pd-resins at 0.8 mg/ml by PrestoBlue dye based assay relative to control; type: functional; conditions: time 5 day
Summary of the method: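 HCT116 seeded at 750 cells/well and grown 48 h. Medium then replaced with fresh medium with or without Pd resins (20–160 μg per well; 0.2–1.4 mg/mL). Compound added as 5 μL of a 2 mM stock in 2% DMSO/medium, incubated 5 d. PrestoBlue fluorescence read; values normalised to untreated cells within each resin dilution.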

[2] = Plasma protein binding in rat at 5 uM; type: ADME, cell-free; conditions: read-out: PPB (converted)
Summary of the method: (§1)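 Binding of compound at 5 μM measured in rat and human plasma, with compound recovery determined; n = 3.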

[3] = Stability in Sprague-Dawley rat hepatocytes assessed as parent compound remaining at 10 uM measured after 60 mins by UPLC analysis; type: ADME, cell-based, Hepatocyte; conditions: read-out: Stability
Summary of the method: (§2)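 Cryopreserved male Sprague–Dawley rat or male human hepatocytes (0.5 × 10⁶ cells/mL) in Leibovitz buffer with 10 μM compound, 37 °C, shaken 700 rpm, 60 min. Samples at 0 and 60 min quenched 1:1 with ice-cold acetonitrile; supernatant analyzed by UPLC–QToF MS (positive ion). Hepatocyte-only and buffer-only negatives; verapamil and 7-hydroxycoumarin as viability controls.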

[4] = tested on: HCT-116; test: Antiproliferative activity against human HCT-116 cells assessed as reduction in cell viability measured after 5 days by PrestoBlue reagent based assay; type: functional; conditions: HCT-116, 120 h
Summary of the method: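 Cells in 10% FBS, 2 mM L-glutamine media at 37 °C, 5% CO₂ (HCT116 in McCoy's 5A, BxPC-3 in RPMI). Seeded at 3000 (HCT116) or 2500 (BxPC-3) cells/well and grown 48 h. Medium then replaced with drug-containing medium, 0.1% DMSO, for 5 d. PrestoBlue 10% v/v added for 1 h, fluorescence read ex 540/em 590 nm. Normalised to DMSO-only wells; sigmoidal variable-slope fit; n = 3.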

[5] = Metabolic stability in rat hepatocytes assessed as half life at 1 uM by LC-MS/MS analysis; type: ADME, cell-based, Hepatocyte
Summary of the method: (§3)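 Suspended hepatocytes (0.5 × 10⁶ cells/mL) in Williams E medium with 2 mM L-glutamine and 25 mM HEPES at 37 °C, compound added with 0.25% v/v DMSO after preincubation; aliquots quenched into methanol with internal standard at time points, centrifuged, supernatant analyzed by LC-MS/MS; two control compounds included.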

[6] = Mean residence time in male Wistar Han rat at 10 mg/kg, po administered as single dose measured upto 24 hrs; type: ADME, organism-based; conditions: in vivo
Summary of the method: (§4)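 Male jugular-vein-cannulated Wistar Han rats, 263–319 g, single dose. IV: 1 mg/kg as 2 mL/kg of 0.5 mg/mL in 5% DMSO/95% HPCD (20% w/v), not fasted. PO: 10 mg/kg as 5 mL/kg of 2 mg/mL suspension in 5% DMSO/95% tween 80/HPCD vehicle, fasted overnight. Serial cannula blood sampling 0.083/0.25–24 h (n = 3/route); parent quantified by QToF against calibration curve.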

[7] = Prodrug conversion in PBS buffer assessed as mono-depropargylated intermediate formation by measuring retention time at 100 uM in presence of Pd-resin measured upto 1 hr by UPLC analysis; type: ADME
Summary of the method: (§5)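 Prodrug (100 μM in PBS, pH 7.4) shaken at 1200 rpm, 37 °C with 1 mg/mL Pd resins (30 μm). Sampled at 10, 20, 40 min, 1, 3, 6, 24 and 48 h; analyzed by reverse-phase UPLC (C18, 60 °C, UV 254 nm), products identified by retention time against authentic standards.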

[8] = Prodrug conversion in PBS buffer assessed as 5-Fluorouracil formation by measuring retention time at 100 uM in presence of Pd-resin measured upto 1 hr by UPLC analysis; type: ADME; summary of the method: as §5
[9] = Mean residence time in male Wistar Han rat at 1 mg/kg, iv administered as single dose measured upto 24 hrs; type: ADME, organism-based; conditions: in vivo; summary of the method: as §4
[10] = AUC (0 to infinity) in male Wistar Han rat at 10 mg/kg, po administered as single dose measured upto 24 hrs; type: ADME, organism-based; design: time < 24 hrs, dose 10 mg/kg, route po; conditions: in vivo; summary of the method: as §4
[11] = molecular target: Albumin (Homo sapiens, UniProt P02768); test: Binding affinity to human plasma albumin; type: ADME, cell-free
[12] = Plasma protein binding in human at 5 uM; type: ADME, cell-free; conditions: read-out: PPB (converted); summary of the method: as §1
[13] = Stability in human hepatocytes assessed as parent compound remaining at 10 uM measured after 60 mins by UPLC analysis; type: ADME, cell-based, Hepatocyte; conditions: read-out: Stability; summary of the method: as §2
[14] = Drug metabolism in PBS buffer assessed as dealkylation of parent compound causing metabolite formation at 100 uM in presence of palladium resin; type: ADME; summary of the method: as §5
[15] = Oral bioavailability in Wistar Han rat at 10 mg/kg administered as single dose measured upto 24 hrs; type: ADME, organism-based; conditions: in vivo; summary of the method: as §4
[16] = Plasma protein binding in human assessed as compound recovery at 5 uM; type: ADME, cell-free; conditions: read-out: Drug recovery; summary of the method: as §1
[17] = Apparent permeability across basolateral to apical side in human Caco-2 cells assessed as drug recovery at 10 uM measured after 120 mins by LC-MS/MS analysis; type: ADME, cell-based; conditions: read-out: Drug recovery
Summary of the method: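 Caco-2 cells (P40-60) seeded at 1 × 10⁵ cells/cm² on Transwells, used on day 20; rinsed and equilibrated 40 min in HBSS pH 7.4. Compound at 10 μM in HBSS, 1% v/v DMSO, added apically (A–B) or basolaterally (B–A); 120 min at 37 °C, 5% CO₂. Lucifer yellow monitored monolayer integrity; LC-MS/MS with eight-point calibration; recovery from C₀ and both compartments.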

[18] = Mean residence time in male Wistar Han rat at 1000 mg/kg, po administered as single dose measured upto 24 hrs; type: ADME, organism-based; conditions: in vivo
Summary of the method: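 Single oral dose 1000 mg/kg in male and female rats, dosing volume 10 mL/kg (n = 6); animals observed 14 days with clinical checks, functional/neurobehavioral tests and body weight, necropsy on d15; exposure parameters from the toxicokinetic arm of this study.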

[19] = AUC (0 to t) in male Wistar Han rat at 1 mg/kg, iv administered as single dose measured upto 24 hrs; type: ADME, organism-based; design: dose 1 mg/kg, time < 24 hrs, route iv; conditions: in vivo; summary of the method: as §4
[20] = AUC (0 to t) in male Wistar Han rat at 10 mg/kg, po administered as single dose measured upto 24 hrs; type: ADME, organism-based; design: time < 24 hrs, dose 10 mg/kg, route po; conditions: in vivo; summary of the method: as §4
[21] = Volume of distribution at steady state in male Wistar Han rat at 1 mg/kg, iv administered as single dose measured upto 24 hrs; type: ADME, organism-based; conditions: in vivo, read-out: Vdss
Summary of the method: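 Male jugular-vein-cannulated Wistar Han rats (n = 3, 263–319 g, not fasted) given 1 mg/kg IV as 2 mL/kg of 0.5 mg/mL solution in 5% DMSO/95% HPCD (20% w/v). Serial blood via cannula from 0.083 to 24 h, mixed with heparinized water and stored at –20 °C. Parent quantified by QToF against a calibration curve.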

[22] = Metabolic stability in human hepatocytes assessed as intrinsic clearance at 1 uM measured per 10^6 cells by LC-MS/MS analysis; type: ADME, cell-based, Hepatocyte; conditions: read-out: CLH; summary of the method: as §3
[23] = Metabolic stability in rat hepatocytes assessed as intrinsic clearance at 1 uM measured per 10^6 cells by LC-MS/MS analysis; type: ADME, cell-based, Hepatocyte; conditions: read-out: CLH; summary of the method: as §3

Albumin, sequence (P02768 whole entry): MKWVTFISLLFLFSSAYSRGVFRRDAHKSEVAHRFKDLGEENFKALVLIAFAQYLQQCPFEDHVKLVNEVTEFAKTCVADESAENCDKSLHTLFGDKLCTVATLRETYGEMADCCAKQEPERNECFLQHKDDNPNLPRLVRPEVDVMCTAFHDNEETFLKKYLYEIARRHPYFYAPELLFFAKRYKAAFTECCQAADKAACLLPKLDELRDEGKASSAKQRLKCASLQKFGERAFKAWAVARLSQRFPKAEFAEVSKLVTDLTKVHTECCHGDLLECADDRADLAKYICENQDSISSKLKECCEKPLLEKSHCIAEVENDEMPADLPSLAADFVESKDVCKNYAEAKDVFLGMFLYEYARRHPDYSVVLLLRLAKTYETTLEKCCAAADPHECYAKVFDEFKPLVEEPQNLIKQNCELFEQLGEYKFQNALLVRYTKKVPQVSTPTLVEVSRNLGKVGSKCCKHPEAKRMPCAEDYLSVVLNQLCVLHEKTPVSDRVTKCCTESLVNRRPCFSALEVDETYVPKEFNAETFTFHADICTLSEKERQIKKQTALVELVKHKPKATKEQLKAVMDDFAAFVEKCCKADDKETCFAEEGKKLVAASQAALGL

C#CCOc1ncc(F)c(OCC#C)n1
Activity [1]: 7% | fraction unbound at 5 µM [2]: 0.161 | remaining at 1 h, 10 µM [3]: 95% | EC50 [4]: > 100 µM | half-life at 1 µM [5]: 1.52 h | MRT [6]: 1.86 h | Retention_time [7]: 0.98 min | Retention_time [8]: 0.78 min | MRT [9]: 0.569 h | AUC(0-inf) [10]: 6190 ng·h/mL | Activity [11]: 10% | fraction unbound at 5 µM [12]: 0.142 | remaining at 1 h, 10 µM [13]: > 99% | Drug metabolism [14]: Metabolite_Detected | F [15]: 187% | recovery at 5 µM [16]: 95.7% | recovery at 2 h, 10 µM [17]: 73.9% | MRT [18]: 9.7 h | AUC(0-t) at 24 h [19]: 324 ng·h/mL | AUC(0-t) at 24 h [20]: 6080 ng·h/mL | Vd [21]: 1.76 L/kg | hepatocyte CLint at 1 µM [22]: 4.51 µL/min/1e6 cells | hepatocyte CLint at 1 µM [23]: 15.3 µL/min/1e6 cells
